Assay outcomes as filed in PubChem.
Hits are enriched below; roughly 3.8% of the tested compounds scored in any of these assays.
KCNK9 inh – KCNK9 potassium channel inhibitors, primary screen, HEK293 cells, thallium flux; 1.2% of 310,000 active; Potassium channel subfamily K member 9 (Homo sapiens), Q9NPC2; FluxOR thallium flux fluorescence; hits give low values; AID 488922, 2010; B-score at 10 µM;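 active = ratio B-score over 3 SD below the library mean, with starting fluorescence within 5 SD of its mean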;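 also: negative B-score means less thallium flux so channel inhibition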
Target sequence (Q9NPC2 whole entry, looked up): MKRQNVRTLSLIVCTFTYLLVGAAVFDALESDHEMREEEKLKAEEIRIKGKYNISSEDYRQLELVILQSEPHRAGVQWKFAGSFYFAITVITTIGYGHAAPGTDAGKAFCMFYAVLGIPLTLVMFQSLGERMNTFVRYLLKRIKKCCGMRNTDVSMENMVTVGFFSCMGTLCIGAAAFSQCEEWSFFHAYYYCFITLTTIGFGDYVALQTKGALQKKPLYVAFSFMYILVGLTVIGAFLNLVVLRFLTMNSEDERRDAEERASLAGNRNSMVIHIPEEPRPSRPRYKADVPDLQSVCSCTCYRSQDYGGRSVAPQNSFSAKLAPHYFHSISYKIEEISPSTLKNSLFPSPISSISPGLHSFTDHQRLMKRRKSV
Kir21 block – inhibitors of mouse Kir2.1 inward-rectifier potassium channel; Inward rectifier potassium channel 2 (Mus musculus), P35561; HEK293-Kir2.1, FluxOR thallium flux fluorescence; hits give low values; B-score at 10 µM; 0.85% of 310,000 active;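 active = fluorescence ratio B-score at or below minus 3 SD of library scores, with starting-brightness B-score within 2 SD, cut at about -4.2 in these data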;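 also: channel flux triggered by added potassium and thallium sulfate stimulus; B-score of peak minus minimum fluorescence over baseline after thallium stimulus; more negative B-score means stronger Kir2.1 block with less thallium influx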
KCNQ1 inh – inhibitors of human KCNQ1 channel, primary screen, cell-based, thallium flux, high-throughput. CHO-K1 KCNQ1, FluxOR thallium flux fluorescence; hits give high values. B-score at 10 µM. 1.3% of 310,000 active. AID 2642, 2010;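 active = compounds whose thallium flux B-score, printed positive for inhibition, exceeds three library SD while starting fluorescence stays within three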;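 also: channel opened by potassium depolarization with thallium stimulus after 20 min compound exposure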
KCNK3 inh – human KCNK3 channel inhibitors, primary screen, CHO cells, FluxOR thallium flux, B-score; Potassium channel subfamily K member 3 (Homo sapiens), O14649; 0.84% of 340,000 active; AID 602410, 2012; FluxOR fluorescence; hits give low values; B-score at 10 µM;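 active = B-score under library mean minus 4 SD, starting fluorescence ratio at most library mean plus 5 SD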;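 also: more negative B-score means stronger inhibition of thallium flux through KCNK3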
KCNQ1 pot – potentiators or activators of KCNQ1 channel, primary screen, cell-based, thallium flux, high-throughput; 0.35% of 310,000 active; Potassium voltage-gated channel subfamily KQT member 1 (Homo sapiens), P51787; AID 2648, 2010; CHO-K1 KCNQ1, thallium flux FluxOR fluorescence; hits give high values; B-score at 10 µM;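 active = fluorescence ratio B-score, a plate-corrected score, at least three library SD, with initial intensity B-score within 5 SD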
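assay system = CHO-K1 cells stably expressing KCNQ1 | medium = assay buffer, equal DMSO in all wells | timing = 37 °C overnight plating, 90-min dark dye load, 20-min compound pretreatment | measured by = kinetic FluxOR thallium fluorescence, 10-s 1-Hz baseline, 110-s post-stimulus read | measure = fluorescence change relative to baseline, converted to B score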
hERG rescue – hERG rescue from dofetilide block, primary screen, cell-based, CHO-hERG, FluxOR thallium flux, dofetilide IC70; Voltage-gated inwardly rectifying potassium channel KCNH2 (Homo sapiens), Q12809; dofetilide IC70 present; activation (rescue from dofetilide block), less the hit threshold, % at 10 µM; 0.51% of 310,000 active; AID 1511, 2009;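 active = activation above the mean of controls blocked by dofetilide plus 5 SD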;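 also: thallium influx through hERG after potassium depolarization seen as dye fluorescence rise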
KCNK9 block conf – KCNK9 potassium channel inhibitors, confirmation, HEK293 cells, thallium flux, duplicate | shares compounds with KCNK9 inh | FluxOR thallium flux fluorescence | inhibition, % at 10 µM | 43% of 4,900 active;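 active = thallium signal inhibited by more than 5 SD of the compound-free buffer control wells, on both duplicate plates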
Kir2-1 spec – mouse Kir2.1 channel inhibition, confirmation, selectivity assay for KCNK9 modulator project, cell-based, HEK293, thallium flux | shares compounds with KCNK9 inh | Kir2.1 cells, FluxOR thallium flux fluorescence | inhibition, % at 10 µM | 4% of 4,900 active;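 active = thallium signal drop more than 5 SD beyond the mean of the no-compound control wells, seen in both duplicate plates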;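 also: signal is fluorescence rise after thallium addition divided by baseline fluorescence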
HEK293 Tl ctr – thallium flux in non-induced HEK293 cells, confirmation, counter-screen for KCNK9 inhibitor project, cell-based, second counter screen, non-induced KCNK9-HEK293 | shares compounds with KCNK9 inh | FluxOR thallium flux | inhibition, % at 10 µM | 40% of 4,900 active;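 active = thallium signal drop beyond 5 SD of the untreated control mean, on both duplicate plates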
Each line names hits and unclear results; the compound was inactive in the other large screens (follow-up assays come after a bar, where shown).

COc1ccc(NC(=O)CCN2C(=O)C3CC=C(Cl)CC3C2=O)cc1 (stereo not given)	none
COc1ccccc1NC(=O)Cc1noc(CSc2cccc[n+]2[O-])n1	none
COc1ccc2oc(C)c(C(=O)c3ccccc3)c2c1	none
CC1=C(C(=O)Nc2ccccc2C)C(c2ccc(C)o2)N2C(=O)CSC2=N1 (stereo not given)	KCNK9 inh -8.3 | KCNK9 block conf 38% | Kir2-1 spec inactive | HEK293 Tl ctr 51%
COc1ccc(N=C(c2ccccc2)c2c(C)[nH]n(-c3ccccc3)c2=O)c(OC)c1	KCNQ1 inh 6 | KCNK9 block conf inactive | Kir2-1 spec inactive | HEK293 Tl ctr 32.5%
Cc1cccc(N2CCN(C(=O)COc3cccc4c3OC(C)(C)C4)CC2)c1C	KCNK9 inh -8.7 | KCNK9 block conf 25.0% | Kir2-1 spec inactive | HEK293 Tl ctr inactive
O=C(CNC(=O)c1ccccc1F)OC(C(=O)Nc1cc(C(F)(F)F)ccc1Cl)c1ccccc1 (stereo not given)	KCNK9 inh -11 | KCNK9 block conf inactive | Kir2-1 spec inactive | HEK293 Tl ctr 32%
COc1ccc(CNC(=O)CSc2nc3[nH]ncc3c(=O)n2-c2ccccc2Br)cc1	none (no result: KCNK3 inh)
O=C(CCl)N1CCN(S(=O)(=O)c2ccc3c(c2)CCC3)CC1	none (no result: KCNK9 inh, Kir21 block, KCNQ1 inh, KCNQ1 pot, hERG rescue)
c1ccc(-c2nc(NCc3cccnc3)c3oc4ccccc4c3n2)cc1	KCNK9 inh -10, hERG rescue 7.9 | KCNK9 block conf 38% | Kir2-1 spec inactive | HEK293 Tl ctr 32%
O=C(Nc1ccc(OC(F)F)c(Cl)c1)C(c1ccccc1)c1ccccc1	KCNK9 inh -10.5 | KCNK9 block conf 25.0% | Kir2-1 spec inactive | HEK293 Tl ctr 41.0%
O=C(COC(=O)COc1cccc(C(F)(F)F)c1)NC1CCS(=O)(=O)C1 (stereo not given)	none
CCn1c2ccccc2c2cc(NC(=O)c3ccc(=O)oc3)ccc21	none
Cc1ccsc1C(=O)N1CCCC(CCC(=O)N2CCN(c3ccccn3)CC2)C1 (stereo not given)	none
COc1ccc2c(c1)C(=NNc1ccc(C(=O)O)cc1)c1cc(OC)ccc1-2	none | KCNK9 block conf inactive | Kir2-1 spec inactive | HEK293 Tl ctr inactive
C=CCn1c(SCC(=O)NCC)nc2sc3c(c2c1=O)CCC3	none
OC(COC(c1ccc(Cl)cc1)c1ccc(Cl)cc1)CN1CCc2ccccc2C1 (stereo not given)	KCNK9 inh -16 | KCNK9 block conf 58% | Kir2-1 spec inactive | HEK293 Tl ctr 38%
CCN(CC(=O)NCc1ccc(F)cc1)C(=O)C1CCN(S(=O)(=O)c2ccc(C(C)C)cc2)CC1	none (no result: KCNK9 inh, Kir21 block, KCNQ1 inh, KCNQ1 pot, hERG rescue)
COCCNC(=S)N(CCc1c(C)[nH]c2ccc(OC)cc12)Cc1cccnc1	none
COC(=O)[C@@]12CCCCN1[C@H](c1ccc(SC3CCCCC3)cc1)[C@@H]1C(=O)N(C)C(=O)[C@@H]12	none
CCOc1ccc(NC(=O)N2CCCC2C(=O)NCc2ccco2)cc1 (stereo not given)	none
CC1(C)Cc2c(C#N)c(NCC3CCCO3)nc(-c3ccco3)c2CO1 (stereo not given)	none
